Experimental data taken from ChEMBL document CHEMBL2331455, “Potent vasorelaxant analogs from chemical modification and biotransformation of isosteviol” (Eur J Med Chem, 2013).

Columns and labels:
Aorta = assay: Vasorelaxant activity in Sprague-Dawley rat aorta assessed as reduction of phenylephrine-induced contraction; format: functional, tissue-based
Method in brief: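 Aortic rings held in HPSS (140 mM NaCl, 5 mM KCl, 2 mM CaCl2, 1 mM MgCl2, 5 mM HEPES, 11 mM glucose, pH 7.4) and equilibrated 2 h with several buffer changes. Isometric force changes were recorded continuously. Acetylcholine served as positive control.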

Vero = assay: Cytotoxicity against african green monkey Vero cells; format: cell-based; conditions: chlorocebus sabaeus

Row | EC50 (Aorta) | Structure (SMILES) | Activity (Vero)
1 | 4.88 nM | CC(=O)O[C@@H]1C[C@]23CC[C@H]4[C@@](C)(CCC[C@@]4(C)C(=O)O)[C@@H]2CC[C@@]1(C)C3 | –
2 | 303 nM | C[C@@]12CCC[C@@](C)(C(=O)O)[C@H]1CC[C@@]13C[C@@H](O)[C@@](C)(CC[C@@H]21)[C@@H]3O | –
3 | 59.7 nM | CC(=O)O[C@@H]1C[C@@]23C[C@]1(C)CC[C@H]2[C@]1(C)CCC[C@@](C)(C(=O)O)[C@H]1C[C@@H]3O | –
4 | 19.5 nM | CC(=O)O[C@@H]1C[C@]23CC[C@H]4[C@@](C)(CCC[C@@]4(C)C(=O)O)[C@@H]2CC[C@@]1(C)[C@@H]3O | –
5 | 29.1 nM | C[C@@]12CC[C@@H]3[C@@](CC[C@H]4[C@@]3(C)CCC[C@@]4(C)C(=O)O)(C[C@H]1O)C2 | –

Continued, compound first:

Row | Structure (SMILES) | EC50 (Aorta) | Activity (Vero)
6 | C[C@@]12CC[C@H]3[C@]4(C)CCC[C@@](C)(C(=O)O)[C@H]4C[C@H](O)[C@]3(C[C@H]1O)C2 | 41.8 nM | –
7 | C[C@@]12CC[C@H]3[C@]4(C)CCC[C@@](C)(C(=O)O)[C@H]4C[C@@H](O)[C@]3(C[C@H]1O)C2 | 39.8 nM | –
8 | C[C@@]12CC[C@H]3[C@]4(C)CCC[C@@](C)(C(=O)O)[C@H]4C[C@H](O)[C@]3(CC1=O)C2 | 3.46 nM | Non-toxic
9 | CC(=O)OCC[N+](C)(C)C [ACETYLCHOLINE IODIDE] | 65 nM | –
10 | C[C@@]12CC[C@@H]3[C@@](CC[C@H]4[C@@]3(C)CCC[C@@]4(C)C(=O)O)(CC1=O)C2 [ISOSTEVIOL] | 57.4 nM | –
